Laboratory results: ChEMBL document CHEMBL1155459, “On-bead screening of a combinatorial fumaric acid derived peptide library yields antiplasmodial cysteine protease inhibitors with unusual peptide sequences” (J Med Chem, 2009)
Peptide text beside a SMILES is read from it.

Legend:
[1] = Inhibition of Plasmodium falciparum falcipain-2 after 12 hrs by fluorescence spectroscopy-based on-bead assay; parameters: concentration or dose not given beside the values; settings: concentration not given here
Method in brief: (§1)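 Library members on resin (PEGA, theoretical loading 0.40 mmol/g; added as DMSO suspension, 0.64 mM final inhibitor) preincubated with enzyme 12 h, then Cbz-Phe-Arg-AMC 40 μM added; AMC release followed by fluorescence (ex 380/em 460 nm). Kinetics compared with inhibitor-free amino-PEGA resin.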

[2] = molecular target: Rhodesain (Trypanosoma brucei rhodesiense) (UniProt Q95PM0); experiment: Inhibition of Trypanosoma brucei rhodesiense rhodesain after 12 hrs by fluorescence spectroscopy-based on-bead assay; parameters: concentration or dose not given beside the values; settings: concentration not given here; method in brief: as §1
Chain of Rhodesain (Trypanosoma brucei rhodesiense) (Q95PM0 1-450): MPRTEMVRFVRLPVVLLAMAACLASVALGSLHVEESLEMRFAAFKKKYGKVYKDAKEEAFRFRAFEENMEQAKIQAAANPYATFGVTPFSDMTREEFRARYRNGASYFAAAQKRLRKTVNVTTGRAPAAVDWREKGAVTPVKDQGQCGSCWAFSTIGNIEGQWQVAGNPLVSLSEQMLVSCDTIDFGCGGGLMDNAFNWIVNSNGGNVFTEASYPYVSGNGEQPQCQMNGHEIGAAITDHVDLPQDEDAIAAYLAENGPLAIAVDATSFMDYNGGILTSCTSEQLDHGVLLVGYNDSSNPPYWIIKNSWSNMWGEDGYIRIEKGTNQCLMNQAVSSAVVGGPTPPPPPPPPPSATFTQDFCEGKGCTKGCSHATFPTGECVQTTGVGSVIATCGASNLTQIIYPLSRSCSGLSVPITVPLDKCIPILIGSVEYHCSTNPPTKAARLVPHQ

`CC(C)C[C@H](NC(=O)[C@H](CCC(N)=O)NC(=O)/C=C/C(=O)N[C@@H](C)C(=O)NCC(=O)N[C@@H](Cc1ccccc1)C(=O)O)C(=O)N[C@@H](CC(C)C)C(=O)N[C@H](C(N)=O)C(C)C` (HELM PEPTIDE1{[C[C@H](NC(=O)/C=C/C(=O)[*:2])C(=O)NCC(=O)N[C@@H](Cc1ccccc1)C(=O)O].Q.L.L.V.[am]}$$$$V2.0) gave an inhibition [1] of 55% and an inhibition [2] of 56%.

Compound `CC(C)[C@H](NC(=O)[C@H](C)NC(=O)[C@@H](NC(=O)[C@H](CC(N)=O)NC(=O)/C=C/C(=O)N[C@@H](C)C(=O)NCC(=O)N[C@@H](Cc1ccccc1)C(=O)O)C1CCCCC1)C(N)=O` (HELM PEPTIDE1{[C[C@H](NC(=O)/C=C/C(=O)[*:2])C(=O)NCC(=O)N[C@@H](Cc1ccccc1)C(=O)O].N.[O=C([C@@H](N[*:1])C1CCCCC1)[*:2]].A.V.[am]}$$$$V2.0) has an inhibition [1] of 45% and an inhibition [2] of 36%.

`CC(C)[C@H](NC(=O)[C@@H](NC(=O)[C@@H](NC(=O)[C@H](C)NC(=O)/C=C/C(=O)N[C@@H](C)C(=O)NCC(=O)N[C@@H](Cc1ccccc1)C(=O)O)C1CCCCC1)C(C)C)C(N)=O` (HELM PEPTIDE1{[C[C@H](NC(=O)/C=C/C(=O)[*:2])C(=O)NCC(=O)N[C@@H](Cc1ccccc1)C(=O)O].A.[O=C([C@@H](N[*:1])C1CCCCC1)[*:2]].V.V.[am]}$$$$V2.0) gave an inhibition [1] of 57% and an inhibition [2] of 34%.

Work on `CC[C@H](C)[C@H](NC(=O)[C@H](CC(N)=O)NC(=O)/C=C/C(=O)NCC(=O)NCC(=O)N[C@@H](Cc1ccccc1)C(=O)O)C(=O)N[C@@H](CC(C)C)C(=O)N[C@H](C(N)=O)C(C)C` (HELM PEPTIDE1{[O=C(/C=C/C(=O)[*:2])NCC(=O)NCC(=O)N[C@@H](Cc1ccccc1)C(=O)O].N.I.L.V.[am]}$$$$V2.0) yielded an inhibition [1] of 61% and an inhibition [2] of 68%.

For `CC(C)C[C@H](NC(=O)[C@H](C)NC(=O)/C=C/C(=O)NCC(=O)NCC(=O)N[C@@H](Cc1ccccc1)C(=O)O)C(=O)N[C@H](C(=O)N[C@H](C(N)=O)C(C)C)C(C)C` (HELM PEPTIDE1{[O=C(/C=C/C(=O)[*:2])NCC(=O)NCC(=O)N[C@@H](Cc1ccccc1)C(=O)O].A.L.V.V.[am]}$$$$V2.0), the inhibition [1] was 29% and the inhibition [2] was 55%.

`CC(C)C[C@H](NC(=O)[C@@H](NC(=O)[C@H](C)NC(=O)/C=C/C(=O)N[C@@H](C)C(=O)NCC(=O)N[C@@H](Cc1ccccc1)C(=O)O)c1ccccc1)C(=O)N[C@H](C(N)=O)C(C)C` (HELM PEPTIDE1{[C[C@H](NC(=O)/C=C/C(=O)[*:2])C(=O)NCC(=O)N[C@@H](Cc1ccccc1)C(=O)O].A.[Phg].L.V.[am]}$$$$V2.0) showed an inhibition [1] of 55% and an inhibition [2] of 72%.

For `CC(C)[C@H](NC(=O)[C@H](C)NC(=O)[C@H](Cc1ccccc1)NC(=O)[C@H](CC(N)=O)NC(=O)/C=C/C(=O)N[C@@H](C)C(=O)NCC(=O)N[C@@H](Cc1ccccc1)C(=O)O)C(N)=O` (HELM PEPTIDE1{[C[C@H](NC(=O)/C=C/C(=O)[*:2])C(=O)NCC(=O)N[C@@H](Cc1ccccc1)C(=O)O].N.F.A.V.[am]}$$$$V2.0), the inhibition [1] was 25% and the inhibition [2] was 47%.

With `CC(=O)NC[C@H](NC(=O)/C=C/C(=O)N[C@@H](C)C(=O)NCC(=O)N[C@@H](Cc1ccccc1)C(=O)O)C(=O)N[C@H](C(=O)N[C@H](C(=O)N[C@H](C(N)=O)C(C)C)C(C)C)c1ccccc1` (HELM PEPTIDE1{[C[C@H](NC(=O)/C=C/C(=O)[*:2])C(=O)NCC(=O)N[C@@H](Cc1ccccc1)C(=O)O].[O=C([C@H](CN[*:3])N[*:1])[*:2]].[Phg].V.V.[am]}|PEPTIDE2{[ac]}$PEPTIDE1,PEPTIDE2,2:R3-1:R2$$$V2.0) the inhibition [1] was 20% and the inhibition [2] was 36%.

In the case of `CC[C@H](C)[C@H](NC(=O)[C@H](CC(N)=O)NC(=O)/C=C/C(=O)NCC(=O)NCC(=O)N[C@@H](Cc1ccccc1)C(=O)O)C(=O)N[C@H](C(=O)N[C@H](C(N)=O)C(C)C)C(C)C` (HELM PEPTIDE1{[O=C(/C=C/C(=O)[*:2])NCC(=O)NCC(=O)N[C@@H](Cc1ccccc1)C(=O)O].N.I.V.V.[am]}$$$$V2.0), the inhibition [1] is reported as 57% and the inhibition [2] is reported as 39%.

`CC[C@H](C)[C@H](NC(=O)[C@H](CNC(C)=O)NC(=O)/C=C/C(=O)NCC(=O)NCC(=O)N[C@@H](Cc1ccccc1)C(=O)O)C(=O)N[C@H](C(=O)N[C@H](C(N)=O)C(C)C)C(C)C` (HELM PEPTIDE1{[O=C(/C=C/C(=O)[*:2])NCC(=O)NCC(=O)N[C@@H](Cc1ccccc1)C(=O)O].[O=C([C@H](CN[*:3])N[*:1])[*:2]].I.V.V.[am]}|PEPTIDE2{[ac]}$PEPTIDE1,PEPTIDE2,2:R3-1:R2$$$V2.0) gave an inhibition [1] of 28% and an inhibition [2] of 41%.

`CC(C)[C@H](NC(=O)[C@@H](NC(=O)[C@H](Cc1ccccc1)NC(=O)[C@H](CC(N)=O)NC(=O)/C=C/C(=O)NCC(=O)NCC(=O)N[C@@H](Cc1ccccc1)C(=O)O)C(C)C)C(N)=O` (HELM PEPTIDE1{[O=C(/C=C/C(=O)[*:2])NCC(=O)NCC(=O)N[C@@H](Cc1ccccc1)C(=O)O].N.F.V.V.[am]}$$$$V2.0) gave an inhibition [1] of 40% and an inhibition [2] of 28%.

Work on `CC[C@H](C)[C@H](NC(=O)[C@H](Cc1ccccc1)NC(=O)/C=C/C(=O)NCC(=O)NCC(=O)N[C@@H](Cc1ccccc1)C(=O)O)C(=O)N[C@@H](CC(C)C)C(=O)N[C@H](C(N)=O)C(C)C` (HELM PEPTIDE1{[O=C(/C=C/C(=O)[*:2])NCC(=O)NCC(=O)N[C@@H](Cc1ccccc1)C(=O)O].F.I.L.V.[am]}$$$$V2.0) yielded an inhibition [1] of 58% and an inhibition [2] of 73%.

`CC[C@H](C)[C@H](NC(=O)[C@H](C)NC(=O)/C=C/C(=O)NCC(=O)NCC(=O)N[C@@H](Cc1ccccc1)C(=O)O)C(=O)N[C@H](C(=O)N[C@H](C(N)=O)C(C)C)C(C)C` (HELM PEPTIDE1{[O=C(/C=C/C(=O)[*:2])NCC(=O)NCC(=O)N[C@@H](Cc1ccccc1)C(=O)O].A.I.V.V.[am]}$$$$V2.0) gave an inhibition [1] of 32% and an inhibition [2] of 33%.

For `CC[C@H](C)[C@H](NC(=O)[C@H](CC(N)=O)NC(=O)/C=C/C(=O)N[C@@H](C)C(=O)NCC(=O)N[C@@H](Cc1ccccc1)C(=O)O)C(=O)N[C@@H](CC(C)C)C(=O)N[C@H](C(N)=O)C(C)C` (HELM PEPTIDE1{[C[C@H](NC(=O)/C=C/C(=O)[*:2])C(=O)NCC(=O)N[C@@H](Cc1ccccc1)C(=O)O].N.I.L.V.[am]}$$$$V2.0), the inhibition [1] was 47% and the inhibition [2] was 60%.

In the case of `CC(=O)NC[C@H](NC(=O)/C=C/C(=O)NCC(=O)NCC(=O)N[C@@H](Cc1ccccc1)C(=O)O)C(=O)N[C@H](C(=O)N[C@H](C(=O)N[C@H](C(N)=O)C(C)C)C(C)C)c1ccccc1` (HELM PEPTIDE1{[O=C(/C=C/C(=O)[*:2])NCC(=O)NCC(=O)N[C@@H](Cc1ccccc1)C(=O)O].[O=C([C@H](CN[*:3])N[*:1])[*:2]].[Phg].V.V.[am]}|PEPTIDE2{[ac]}$PEPTIDE1,PEPTIDE2,2:R3-1:R2$$$V2.0), the inhibition [1] is reported as 25% and the inhibition [2] is reported as 40%.

`CC(C)[C@H](NC(=O)[C@H](C)NC(=O)[C@H](Cc1ccccc1)NC(=O)[C@H](Cc1ccccc1)NC(=O)/C=C/C(=O)N[C@@H](C)C(=O)NCC(=O)N[C@@H](Cc1ccccc1)C(=O)O)C(N)=O` (HELM PEPTIDE1{[C[C@H](NC(=O)/C=C/C(=O)[*:2])C(=O)NCC(=O)N[C@@H](Cc1ccccc1)C(=O)O].F.F.A.V.[am]}$$$$V2.0) gave an inhibition [1] of 30% and an inhibition [2] of 37%.

`CC(C)C[C@H](NC(=O)[C@@H](NC(=O)[C@H](Cc1ccccc1)NC(=O)/C=C/C(=O)N[C@@H](C)C(=O)NCC(=O)N[C@@H](Cc1ccccc1)C(=O)O)C1CCCCC1)C(=O)N[C@H](C(N)=O)C(C)C` (HELM PEPTIDE1{[C[C@H](NC(=O)/C=C/C(=O)[*:2])C(=O)NCC(=O)N[C@@H](Cc1ccccc1)C(=O)O].F.[O=C([C@@H](N[*:1])C1CCCCC1)[*:2]].L.V.[am]}$$$$V2.0) showed an inhibition [1] of 56% and an inhibition [2] of 49%.

With `CC(=O)NC[C@H](NC(=O)/C=C/C(=O)N[C@@H](C)C(=O)NCC(=O)N[C@@H](Cc1ccccc1)C(=O)O)C(=O)N[C@@H](Cc1ccccc1)C(=O)N[C@@H](CC(C)C)C(=O)N[C@H](C(N)=O)C(C)C` (HELM PEPTIDE1{[C[C@H](NC(=O)/C=C/C(=O)[*:2])C(=O)NCC(=O)N[C@@H](Cc1ccccc1)C(=O)O].[O=C([C@H](CN[*:3])N[*:1])[*:2]].F.L.V.[am]}|PEPTIDE2{[ac]}$PEPTIDE1,PEPTIDE2,2:R3-1:R2$$$V2.0) the inhibition [1] was 43% and the inhibition [2] was 52%.

`CC(C)[C@H](NC(=O)[C@@H](NC(=O)[C@@H](NC(=O)[C@H](Cc1ccccc1)NC(=O)/C=C/C(=O)N[C@@H](C)C(=O)NCC(=O)N[C@@H](Cc1ccccc1)C(=O)O)C1CCCCC1)C(C)C)C(N)=O` (HELM PEPTIDE1{[C[C@H](NC(=O)/C=C/C(=O)[*:2])C(=O)NCC(=O)N[C@@H](Cc1ccccc1)C(=O)O].F.[O=C([C@@H](N[*:1])C1CCCCC1)[*:2]].V.V.[am]}$$$$V2.0) gave an inhibition [1] of 45% and an inhibition [2] of 49%.

`CC(=O)NC[C@H](NC(=O)/C=C/C(=O)N[C@@H](C)C(=O)NCC(=O)N[C@@H](Cc1ccccc1)C(=O)O)C(=O)N[C@H](C(=O)N[C@@H](CC(C)C)C(=O)N[C@H](C(N)=O)C(C)C)c1ccccc1` (HELM PEPTIDE1{[C[C@H](NC(=O)/C=C/C(=O)[*:2])C(=O)NCC(=O)N[C@@H](Cc1ccccc1)C(=O)O].[O=C([C@H](CN[*:3])N[*:1])[*:2]].[Phg].L.V.[am]}|PEPTIDE2{[ac]}$PEPTIDE1,PEPTIDE2,2:R3-1:R2$$$V2.0) gave an inhibition [1] of 52% and an inhibition [2] of 56%.

For `CC(C)[C@H](NC(=O)[C@@H](NC(=O)[C@@H](NC(=O)[C@H](CC(N)=O)NC(=O)/C=C/C(=O)N[C@@H](C)C(=O)NCC(=O)N[C@@H](Cc1ccccc1)C(=O)O)C1CCCCC1)C(C)C)C(N)=O` (HELM PEPTIDE1{[C[C@H](NC(=O)/C=C/C(=O)[*:2])C(=O)NCC(=O)N[C@@H](Cc1ccccc1)C(=O)O].N.[O=C([C@@H](N[*:1])C1CCCCC1)[*:2]].V.V.[am]}$$$$V2.0), the inhibition [1] was 62% and the inhibition [2] was 50%.

For `CC(C)C[C@H](NC(=O)[C@@H](NC(=O)[C@H](Cc1ccccc1)NC(=O)/C=C/C(=O)N[C@@H](C)C(=O)NCC(=O)N[C@@H](Cc1ccccc1)C(=O)O)c1ccccc1)C(=O)N[C@H](C(N)=O)C(C)C` (HELM PEPTIDE1{[C[C@H](NC(=O)/C=C/C(=O)[*:2])C(=O)NCC(=O)N[C@@H](Cc1ccccc1)C(=O)O].F.[Phg].L.V.[am]}$$$$V2.0), the inhibition [1] was 53% and the inhibition [2] was 68%.
